Results from ChEMBL document CHEMBL1125455, “Novel anthraquinone inhibitors of human leukocyte elastase and cathepsin G” (J Med Chem, 1992).
Activity calls are given as the source filed them. The rule behind the calls is not given here.

Experiments:
[1] = molecular target: Chymotrypsinogen A (Bos taurus) (UniProt P00766); experiment: Inhibitory activity against Chymotrypsinogen at 53 uM concentration
In short: (§1)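 Percent inhibition of enzyme activity at a single inhibitor concentration. Assays run at 25 °C in 0.1 M HEPES, 0.5 M NaCl, pH 7.5, with 9-11% DMSO. The method otherwise follows an earlier report.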

[2] = molecular target: T1, Cathepsin G (Homo sapiens) (UniProt P08311); experiment: Inhibitory activity against Cathepsin G (CatG) at 53 uM concentration; in short: as §1
T1 sequence (whole entry): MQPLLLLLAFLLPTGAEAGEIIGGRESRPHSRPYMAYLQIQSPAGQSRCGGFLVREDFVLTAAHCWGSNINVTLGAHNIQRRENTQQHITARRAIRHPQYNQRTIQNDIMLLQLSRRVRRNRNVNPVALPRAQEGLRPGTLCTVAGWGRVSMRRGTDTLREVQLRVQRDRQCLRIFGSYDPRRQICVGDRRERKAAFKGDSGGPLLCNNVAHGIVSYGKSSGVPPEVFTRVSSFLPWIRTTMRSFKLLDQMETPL

[3] = molecular target: T2, Neutrophil elastase (Homo sapiens) (UniProt P08246); experiment: Inhibitory activity against Human Leukocyte Elastase (HLE) at 53 uM concentration; in short: as §1
T2 sequence (whole entry): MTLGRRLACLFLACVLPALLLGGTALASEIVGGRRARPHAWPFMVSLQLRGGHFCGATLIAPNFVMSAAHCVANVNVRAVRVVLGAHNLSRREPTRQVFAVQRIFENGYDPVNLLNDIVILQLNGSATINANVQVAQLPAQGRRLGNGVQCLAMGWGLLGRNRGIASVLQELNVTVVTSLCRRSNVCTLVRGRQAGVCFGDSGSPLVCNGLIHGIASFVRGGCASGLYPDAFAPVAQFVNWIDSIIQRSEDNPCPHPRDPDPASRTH

[4] = molecular target: T3, Chymotrypsin-like elastase family member 2A (Sus scrofa) (UniProt P08419); experiment: Inhibitory activity against Porcine Pancreatic Elastase (PPE) at 53 uM concentration; NI = no inhibition; in short: as §1
T3 sequence (whole entry): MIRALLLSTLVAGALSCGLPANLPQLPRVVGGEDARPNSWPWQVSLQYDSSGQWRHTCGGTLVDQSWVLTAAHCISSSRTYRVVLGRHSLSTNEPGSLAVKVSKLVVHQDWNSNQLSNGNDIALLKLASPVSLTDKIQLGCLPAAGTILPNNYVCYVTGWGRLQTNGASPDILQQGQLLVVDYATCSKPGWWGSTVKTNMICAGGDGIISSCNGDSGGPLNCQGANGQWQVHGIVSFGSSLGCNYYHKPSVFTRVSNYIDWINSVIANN

Neutrophil elastase [5] = molecular target: T4, Neutrophil elastase (Homo sapiens, UniProt P08246); experiment: Compound was tested for the enzyme inhibitory activity against Human Leukocyte Elastase (HLE) at 53 uM concentration; in short: as §1
T4 sequence (P08246 whole entry): T2 sequence (whole entry)

[6] = molecular target: T1, Cathepsin G (Homo sapiens); experiment: Inhibitory activity against Cathepsin G (CatG) at 65 uM concentration
[7] = molecular target: T3, Chymotrypsin-like elastase family member 2A (Sus scrofa); experiment: Inhibitory activity against Porcine Pancreatic Elastase (PPE) at 65 uM concentration; NI = no inhibition
Neutrophil elastase [8] = molecular target: T4, Neutrophil elastase; experiment: Compound was tested for the enzyme inhibitory activity against Human Leukocyte Elastase (HLE) at 65 uM concentration
[9] = molecular target: T2, Neutrophil elastase (Homo sapiens); experiment: Inhibitory activity against Human Leukocyte Elastase (HLE) at 65 uM concentration
[10] = molecular target: T2, Neutrophil elastase (Homo sapiens); experiment: Inhibitory activity against Human Leukocyte Elastase (HLE) at 52 uM concentration
Neutrophil elastase [11] = molecular target: T4, Neutrophil elastase; experiment: Compound was tested for the enzyme inhibitory activity against Human Leukocyte Elastase (HLE) at 52 uM concentration
[12] = molecular target: T3, Chymotrypsin-like elastase family member 2A (Sus scrofa); experiment: Inhibitory activity against Porcine Pancreatic Elastase (PPE) at 52 uM concentration; NI = no inhibition
[13] = molecular target: Chymotrypsinogen A (Bos taurus) (UniProt P00766); experiment: Inhibitory activity against Chymotrypsinogen at 52 uM concentration; NI = no inhibition
[14] = molecular target: T1, Cathepsin G (Homo sapiens); experiment: Inhibitory activity against Cathepsin G (CatG) at 30 uM concentration
[15] = molecular target: T2, Neutrophil elastase (Homo sapiens); experiment: Inhibitory activity against Human Leukocyte Elastase (HLE) at 30 uM concentration
Neutrophil elastase [16] = molecular target: T4, Neutrophil elastase; experiment: Compound was tested for the enzyme inhibitory activity against Human Leukocyte Elastase (HLE) at 30 uM concentration
[17] = molecular target: T3, Chymotrypsin-like elastase family member 2A (Sus scrofa); experiment: Inhibitory activity against Porcine Pancreatic Elastase (PPE) at 30 uM concentration; NI = no inhibition
[18] = molecular target: Chymotrypsinogen A (Bos taurus) (UniProt P00766); experiment: Inhibitory activity against Chymotrypsinogen at 55 uM concentration
[19] = molecular target: T1, Cathepsin G (Homo sapiens); experiment: Inhibitory activity against Cathepsin G (CatG) at 55 uM concentration
[20] = molecular target: T3, Chymotrypsin-like elastase family member 2A (Sus scrofa); experiment: Inhibitory activity against Porcine Pancreatic Elastase (PPE) at 55 uM concentration; NI = no inhibition
Neutrophil elastase [21] = molecular target: T4, Neutrophil elastase; experiment: Compound was tested for the enzyme inhibitory activity against Human Leukocyte Elastase (HLE) at 55 uM concentration
[22] = molecular target: T2, Neutrophil elastase (Homo sapiens); experiment: Inhibitory activity against Human Leukocyte Elastase (HLE) at 55 uM concentration
[23] = molecular target: T1, Cathepsin G (Homo sapiens); experiment: Inhibitory activity against Cathepsin G (CatG) at 28 uM concentration
[24] = molecular target: Chymotrypsinogen A (Bos taurus) (UniProt P00766); experiment: Inhibitory activity against Chymotrypsinogen at 28 uM concentration; NI = no inhibition
[25] = molecular target: T2, Neutrophil elastase (Homo sapiens); experiment: Inhibitory activity against Human Leukocyte Elastase (HLE) at 28 uM concentration
Neutrophil elastase [26] = molecular target: T4, Neutrophil elastase; experiment: Compound was tested for the enzyme inhibitory activity against Human Leukocyte Elastase (HLE) at 28 uM concentration
[27] = molecular target: T3, Chymotrypsin-like elastase family member 2A (Sus scrofa); experiment: Inhibitory activity against Porcine Pancreatic Elastase (PPE) at 28 uM concentration; NI = no inhibition
[28] = molecular target: T1, Cathepsin G (Homo sapiens); experiment: Inhibitory activity against Cathepsin G (CatG) at 27 uM concentration
[29] = molecular target: Chymotrypsinogen A (Bos taurus) (UniProt P00766); experiment: Inhibitory activity against Chymotrypsinogen at 27 uM concentration
Neutrophil elastase [30] = molecular target: T4, Neutrophil elastase; experiment: Compound was tested for the enzyme inhibitory activity against Human Leukocyte Elastase (HLE) at 27 uM concentration
[31] = molecular target: T3, Chymotrypsin-like elastase family member 2A (Sus scrofa); experiment: Inhibitory activity against Porcine Pancreatic Elastase (PPE) at 27 uM concentration; NI = no inhibition
[32] = molecular target: T2, Neutrophil elastase (Homo sapiens); conditions: 27 uM

Cc1cc(O)c2c(c1)C(=O)c1cc(O)cc(O)c1C2=O [EMODIN]
inhibition [1]: 2% | inhibition [2]: 42% | inhibition [3]: 55% | inhibition [4]: inactive | IC50 (Neutrophil elastase [5]): 52 µM

COc1cc(O)c2c(c1)C(=O)c1cc(C)cc(O)c1C2=O [PHYSCION]
inhibition [6]: 39% | inhibition [7]: inactive | IC50 (Neutrophil elastase [8]): 6.2 µM | inhibition [9]: 100%

CC(=O)Oc1cc(OC(C)=O)c2c(c1)C(=O)c1ccc(C)c(OC(C)=O)c1C2=O
inhibition [10]: 96% | IC50 (Neutrophil elastase [11]): 12 µM | inhibition [12]: inactive | inhibition [13]: inactive

COc1cc(OC)c2c(c1)C(=O)c1cc(C(Br)Br)cc(OC)c1C2=O
inhibition [14]: 24% | inhibition [15]: 61% | IC50 (Neutrophil elastase [16]): 17 µM | inhibition [17]: inactive

Cc1ccc2c(c1O)C(=O)c1c(O)cc(O)cc1C2=O
inhibition [18]: 5% | inhibition [19]: 13% | inhibition [20]: inactive | IC50 (Neutrophil elastase [21]): 21 µM | inhibition [22]: 100%

Cc1cc(O)c2c(c1)C(=O)c1cccc(O)c1C2=O [CHRYSOPHANOL]
inhibition [23]: 39% | inhibition [24]: inactive | inhibition [25]: 79% | IC50 (Neutrophil elastase [26]): 18 µM | inhibition [27]: inactive

COc1cc(OC)c2c(c1)C(=O)c1ccc(C)c(O)c1C2=O
inhibition [28]: 4% | inhibition [29]: 7% | IC50 (Neutrophil elastase [30]): 13 µM | inhibition [31]: inactive | inhibition [32]: 80%
